In ChEMBL document CHEMBL4385671, “Discovery of small molecule inhibitors of human uridine-cytidine kinase 2 by high-throughput screening” (Bioorg Med Chem Lett, 2019):
Active and inactive are the calls of the source.

Experiments:
[1] = biological target: T1, Uridine-cytidine kinase 2 (Homo sapiens, UniProt Q9BZX2); experiment: Non-competitive inhibition of C-terminally His6-tagged human UCK2 expressed in Escherichia coli BL21(DE3) cells using phosphoenolpyruvate, NADH and varying uridine level by spectrophotometry based pyruvate kinase and lactate dehydrogenase coupled enzyme assay
T1 sequence (Q9BZX2 whole entry): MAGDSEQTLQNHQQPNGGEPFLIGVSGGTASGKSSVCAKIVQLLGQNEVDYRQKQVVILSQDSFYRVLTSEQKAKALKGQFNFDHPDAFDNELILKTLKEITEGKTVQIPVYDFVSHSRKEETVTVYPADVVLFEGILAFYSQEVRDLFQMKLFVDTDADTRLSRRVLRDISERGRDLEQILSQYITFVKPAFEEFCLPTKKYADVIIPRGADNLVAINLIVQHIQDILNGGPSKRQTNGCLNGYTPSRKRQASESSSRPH
Procedure, shortened: (§1)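 Continuous coupled assay of purified C-terminally His6-tagged UCK2. Substrate titration was done with either uridine or ATP varied, at inhibitor 0, 0.5, 1.5 or 4.5 µM. Ki was derived from kinetic analysis of these titrations.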

[2] = biological target: T1, Uridine-cytidine kinase 2; experiment: Non-competitive inhibition of C-terminally His6-tagged human UCK2 expressed in Escherichia coli BL21(DE3) cells using uridine, phosphoenolpyruvate, NADH and varying ATP level by spectrophotometry based pyruvate kinase and lactate dehydrogenase coupled enzyme assay; procedure, shortened: as §1
[3] = biological target: T1, Uridine-cytidine kinase 2; experiment: Inhibition of C-terminally His6-tagged human UCK2 expressed in Escherichia coli BL21(DE3) cells incubated for 15 mins before ATP addition and measured after 60 mins by ADP-Glo kinase assay based HTS assay
Procedure, shortened: (§2)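 His6-tagged UCK2 (C-terminal tag), purified by Ni-NTA then ion exchange; UCK2 phosphorylates uridine with ATP and ADP-Glo measures the ADP formed, after depleting leftover ATP, as luciferase luminescence. Run in 1536-well format with 0.5 mg/mL BSA, DMSO up to 3%. Primary screen at 33 μM with hit cut-off of 3 SD of the negative control. Confirmation used 8 half-log concentrations, 0.05–167 µM.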

[4] = biological target: T2, Uridine-cytidine kinase 2 (Homo sapiens) (UniProt Q9BZX2); experiment: Inhibition of UCK2 in human K562 cells assessed as inhibition of uridine salvage at 50 uM incubated for 24 hrs by 5-ethynyl-uridine incorporation assay; type: cell-based
T2 sequence (whole entry): T1 sequence (Q9BZX2 whole entry)
Procedure, shortened: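 K562 cells were given compound at 50 µM with 50 µM 5-ethynyl-uridine (5-EU). 5-EU incorporated into cellular RNA was quantified by click chemistry with a fluorescent probe. Dipyridamole at 20 µM served as control.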

[5] = biological target: T1, Uridine-cytidine kinase 2; experiment: Inhibition of C-terminally His6-tagged human UCK2 expressed in Escherichia coli BL21(DE3) cells incubated for 15 mins before ATP addition and measured after 60 mins by ADP-Glo kinase assay; procedure, shortened: as §2
[6] = biological target: T3, UMP-CMP kinase (Homo sapiens) (UniProt P30085); experiment: Inhibition of CMPK1 (unknown origin) by ADP-Glo kinase assay
T3 sequence (whole entry): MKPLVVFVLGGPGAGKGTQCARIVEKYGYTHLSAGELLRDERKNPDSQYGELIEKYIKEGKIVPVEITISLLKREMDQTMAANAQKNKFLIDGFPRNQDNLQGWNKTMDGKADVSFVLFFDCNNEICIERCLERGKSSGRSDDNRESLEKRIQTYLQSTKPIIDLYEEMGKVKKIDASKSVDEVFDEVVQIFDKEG

[7] = biological target: Dihydroorotate dehydrogenase (quinone), mitochondrial (Homo sapiens) (UniProt Q02127); experiment: Inhibition of DHODH in human K562 cells assessed as increase in uridine salvage at 200 nM incubated for 24 hrs by 5-ethynyl-uridine incorporation assay; type: cell-based
Sequence of Dihydroorotate dehydrogenase (quinone), mitochondrial (Homo sapiens) (Q02127 whole entry): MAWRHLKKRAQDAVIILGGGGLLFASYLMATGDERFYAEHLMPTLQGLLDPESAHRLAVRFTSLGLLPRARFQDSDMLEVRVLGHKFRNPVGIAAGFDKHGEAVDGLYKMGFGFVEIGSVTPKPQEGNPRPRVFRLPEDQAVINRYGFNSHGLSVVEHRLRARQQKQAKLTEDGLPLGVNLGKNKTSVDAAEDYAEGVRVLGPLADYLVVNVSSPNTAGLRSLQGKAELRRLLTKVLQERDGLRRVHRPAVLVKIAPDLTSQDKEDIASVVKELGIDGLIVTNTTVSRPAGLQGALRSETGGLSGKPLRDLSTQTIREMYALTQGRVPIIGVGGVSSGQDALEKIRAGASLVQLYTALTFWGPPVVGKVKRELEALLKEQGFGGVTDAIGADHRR

Row | SMILES | IC50 [3] [µM] | inhibition [4] | IC50 ([5]; read-out: IC50) [µM] | other results
1 | Cc1ccc(-c2nc3c(c(SCC(=O)Nc4cccc(C(=O)O)c4)n2)Cc2cccc(C)c2O3)cc1 | 52 | 51.7% | 3.8 | Ki [1]: 3.5 µM; Ki [2]: 1 µM
2 | COc1ccccc1NC(=O)CSc1nc(-c2ccc(C(C)(C)C)cc2)c(C#N)c(=O)[nH]1 | 80 | – | – | –
3 | O=C(CSc1nc(-c2ccc(F)cc2)nc2c1Cc1ccccc1O2)Nc1cccc(C(=O)O)c1 | 166 | – | – | –
4 | Cc1cccc2c1Oc1nc(-c3ccccc3)nc(SCC(=O)Nc3cccc(C(=O)O)c3)c1C2 | – | 49.6% | 4.7 | –
5 | O=C(CSc1nc(-c2ccc(O)cc2)nc2c1Cc1ccccc1O2)Nc1cccc(C(=O)O)c1 | 166 | – | – | –
6 | O=C(CSc1nc2n(-c3ccc(F)cc3)[nH]cc-2c(=O)n1)Nc1ccc(Br)cc1 | 9.2 | 31.3% | 16.4 to 16.6 | Ki [1]: 13 µM; Ki [2]: 12 µM
7 | Cc1cc(C)cc(NC(=O)CSCn2[nH]nc3c(=O)nc(Cc4ccc(F)cc4)nc2-3)c1 | 18.9 | 41.5% | 48 | Ki [1]: 50 µM; Ki [2]: 31 µM; inhibition [6]: inactive
8 | O=C(N[C@@H]1CCCc2c1[nH]c1ccc(Cl)cc21)c1ccccn1 | – | – | – | inhibition [7]: Active
9 | O=C(CSCn1[nH]nc2c(=O)nc(Cc3ccc(F)cc3)nc1-2)Nc1ccc(F)cc1 | – | – | – | IC50 [5]: Not Active
10 | CC(C)(C)c1ccc(-c2nc(SCC(=O)Nc3ccc(Cl)cc3)[nH]c(=O)c2C#N)cc1 | 138 | – | – | –
11 | Cc1ccc(-c2nc3c(c(SCC(=O)Nc4ccccc4)n2)Cc2cccc(C)c2O3)cc1 | – | inactive | 26.8 | –
12 | COc1cccc2c1Oc1nc(-c3ccc(C)cc3)nc(SCC(=O)Nc3cccc(C(=O)O)c3)c1C2 | – | 14.9% | 11.8 | –
13 | COc1cccc(NC(=O)CSCn2[nH]nc3c(=O)nc(Cc4ccc(F)cc4)nc2-3)c1 | – | – | – | IC50 [5]: Not Active
14 | Cc1ccccc1NC(=O)CSCn1[nH]nc2c(=O)nc(Cc3ccc(F)cc3)nc1-2 | – | 26.3% | – | –
